For one assay, the system named is HT-29. As to the kind of experiment: Cytotoxicity against human HT-29 cells after 48 hrs by sulforhodamine B assay. It is filed as functional. The following applies: HT-29, 48 h. The method in brief: (§1)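 Cells seeded at 5×10^3 per well in RPMI and allowed to attach for 18 h in drug-free medium. Samples were added in 3:7 DMSO/H2O, with highest concentration 100 µM, and exposed for 48 h. Cells were fixed with cold TCA at 4 °C for 60 min, stained with 0.4% SRB and solubilized in Tris. OD was read at 490 nm. GI50, TGI and LC50 came from automated analysis following the NCI protocol.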
A general note: The SRB assay estimates cell density from bound dye.

Assay [1] relates to MDA-MB-231. As to the kind of experiment: Inhibition of histone deacetylase expressed in human MDA-MB-231 cells. It is filed as cell-based. The method in brief: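 Cell extracts from MDA-MB-231 breast carcinoma served as enzyme source. Trichostatin A at 250 nM was the reference inhibitor. Test concentrations were 10, 2, 0.4, 0.08 and 0.016 µg/mL. Data are % inhibition relative to controls.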

The target of assay [2] is Epidermal growth factor receptor (Homo sapiens) (UniProt P00533). As to the kind of experiment: Inhibition of EGFR expressed in human HeLa cells at 10 ug/mL by AP1-luciferase reporter gene assay relative to control. Type of assay: cell-based. The method in brief: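 AP1-luc stably transfected HeLa cells were grown in DMEM/10% FBS at 20,000 cells/well and set for 24 h. They were treated with 1% DMSO vehicle or compound (10, 2, 0.4, 0.08, 0.016 µg/mL) before stimulation with EGF at 25 ng/mL. Control inhibitor was AG-1478 at 20 µM. Survival was checked by calcein-AM (0.1 µM, 30 min, 37 °C), then luciferase read by luminescence. Values are % of control.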
Chain of Epidermal growth factor receptor (Homo sapiens) (P00533 whole entry): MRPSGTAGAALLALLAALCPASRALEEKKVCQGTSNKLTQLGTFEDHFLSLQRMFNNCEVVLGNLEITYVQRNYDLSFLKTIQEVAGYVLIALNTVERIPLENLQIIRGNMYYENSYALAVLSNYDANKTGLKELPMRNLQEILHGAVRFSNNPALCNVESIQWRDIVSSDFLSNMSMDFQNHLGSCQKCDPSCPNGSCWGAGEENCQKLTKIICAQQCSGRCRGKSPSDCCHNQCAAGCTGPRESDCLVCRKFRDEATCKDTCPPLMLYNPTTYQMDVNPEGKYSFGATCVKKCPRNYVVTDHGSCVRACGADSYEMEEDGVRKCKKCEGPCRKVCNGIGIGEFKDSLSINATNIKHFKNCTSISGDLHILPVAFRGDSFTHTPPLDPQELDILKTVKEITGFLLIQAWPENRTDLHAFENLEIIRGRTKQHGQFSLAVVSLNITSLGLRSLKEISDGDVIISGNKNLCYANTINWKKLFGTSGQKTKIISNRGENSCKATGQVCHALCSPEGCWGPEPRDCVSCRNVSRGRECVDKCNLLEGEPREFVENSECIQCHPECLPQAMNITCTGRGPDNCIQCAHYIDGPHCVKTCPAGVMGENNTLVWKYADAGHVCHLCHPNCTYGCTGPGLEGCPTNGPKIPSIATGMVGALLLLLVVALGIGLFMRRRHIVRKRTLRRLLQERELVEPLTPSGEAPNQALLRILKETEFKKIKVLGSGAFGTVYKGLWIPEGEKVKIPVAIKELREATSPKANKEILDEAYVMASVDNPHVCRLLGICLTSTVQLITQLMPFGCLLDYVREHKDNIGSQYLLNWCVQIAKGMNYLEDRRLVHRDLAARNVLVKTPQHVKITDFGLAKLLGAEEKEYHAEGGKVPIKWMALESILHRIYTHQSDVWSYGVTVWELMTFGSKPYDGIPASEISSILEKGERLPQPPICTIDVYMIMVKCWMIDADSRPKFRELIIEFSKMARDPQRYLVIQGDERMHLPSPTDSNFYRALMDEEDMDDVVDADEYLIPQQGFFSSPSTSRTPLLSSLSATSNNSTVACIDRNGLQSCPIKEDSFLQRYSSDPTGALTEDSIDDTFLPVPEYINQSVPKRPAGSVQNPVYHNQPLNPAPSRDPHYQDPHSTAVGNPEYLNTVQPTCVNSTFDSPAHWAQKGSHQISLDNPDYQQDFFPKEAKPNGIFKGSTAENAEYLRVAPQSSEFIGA
(In a reporter assay the amount or activity of a reporter protein is the signal.)

For assay [3], the system named is MDA-MB-231. The assay can be described thus: Cytotoxicity against human MDA-MB-231 cells after 48 hrs by sulforhodamine B assay. Type of assay: functional. Particulars: MDA-MB-231, 48 h. The method in brief: as §1
The next assay has as its system HeLa. The assay can be described thus: Inhibition of mitosis in human HeLa cells assessed as G2 checkpoint inhibition by ELISA. Type of assay: functional, cell-based. Summed up:
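ELISA immunoassay in HeLa cells. Paclitaxel and vinblastine (each 1 µg/mL) were control inhibitors. Five fixed concentrations were tested (10, 2, 0.4, 0.08, 0.016 µg/mL). Inhibition and survival are given as % of controls.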

For assay [4], the target named is T1, Catenin beta-1 (Homo sapiens) (UniProt P35222).
T1 sequence (whole entry): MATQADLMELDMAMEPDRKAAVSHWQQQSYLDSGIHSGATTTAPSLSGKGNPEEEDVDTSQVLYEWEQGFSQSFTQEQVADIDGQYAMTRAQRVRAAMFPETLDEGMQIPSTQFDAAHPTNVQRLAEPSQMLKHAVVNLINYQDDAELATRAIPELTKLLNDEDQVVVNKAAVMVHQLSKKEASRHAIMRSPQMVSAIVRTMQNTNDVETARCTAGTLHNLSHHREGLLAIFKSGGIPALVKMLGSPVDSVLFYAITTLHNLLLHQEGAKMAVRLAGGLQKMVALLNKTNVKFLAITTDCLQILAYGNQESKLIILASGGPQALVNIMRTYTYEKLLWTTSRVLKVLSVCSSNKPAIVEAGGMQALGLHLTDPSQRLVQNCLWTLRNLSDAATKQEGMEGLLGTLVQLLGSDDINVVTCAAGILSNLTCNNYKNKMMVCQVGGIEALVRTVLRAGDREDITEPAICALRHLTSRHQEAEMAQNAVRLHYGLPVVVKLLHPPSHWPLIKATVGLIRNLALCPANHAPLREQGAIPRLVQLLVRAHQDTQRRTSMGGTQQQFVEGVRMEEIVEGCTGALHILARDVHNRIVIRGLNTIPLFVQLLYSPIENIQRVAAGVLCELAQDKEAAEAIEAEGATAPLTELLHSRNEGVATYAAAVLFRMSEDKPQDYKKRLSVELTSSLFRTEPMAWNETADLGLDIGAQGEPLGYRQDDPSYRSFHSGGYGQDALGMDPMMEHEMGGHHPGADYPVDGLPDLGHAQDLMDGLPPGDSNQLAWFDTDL
The assay can be described thus: Inhibition of beta-catenin expressed in human SW480 cells by luciferase reporter gene assay.

Assay [5] addresses Hypoxia-inducible factor 1-alpha (Homo sapiens) (UniProt Q16665). As to the kind of experiment: Inhibition of HIF1alpha expressed in human HeLa cells at 10 ug/mL by HIF1-luciferase reporter gene assay relative to control. It is filed as cell-based. Summed up:
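HIF1-luc stably transfected HeLa cells were plated at 20,000 cells/well and set for 24 h. They were pretreated 30 min with 1% DMSO vehicle or compound (10, 2, 0.4, 0.08, 0.016 µg/mL), then given 50 µM deferoxamine as hypoxia mimetic for 24 h. Survival was measured by calcein-AM fluorescence (0.1 µM, 30 min, 37 °C), followed by luciferase luminescence. Reported as % of control.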

The test system of a further assay is A549. As to the kind of experiment: Cytotoxicity against human A549 cells after 48 hrs by sulforhodamine B assay. It is filed as functional. Particulars: A549, 48 h. The method in brief:
as §1

Where [6] appears, read: read-out: LC50 (the source's name).

The record followed here is ChEMBL document CHEMBL1152234, “Synthesis and antitumoral evaluation of indole alkaloid analogues containing an hexahydropyrrolo[1',2',3':1,9a,9]imidazo[1,2-a]indole skeleton” (2008).

Activity calls are given as the source filed them. The calls are words filed in the database; no cut-off is given here.

Chain of Hypoxia-inducible factor 1-alpha (Homo sapiens) (Q16665 whole entry, looked up): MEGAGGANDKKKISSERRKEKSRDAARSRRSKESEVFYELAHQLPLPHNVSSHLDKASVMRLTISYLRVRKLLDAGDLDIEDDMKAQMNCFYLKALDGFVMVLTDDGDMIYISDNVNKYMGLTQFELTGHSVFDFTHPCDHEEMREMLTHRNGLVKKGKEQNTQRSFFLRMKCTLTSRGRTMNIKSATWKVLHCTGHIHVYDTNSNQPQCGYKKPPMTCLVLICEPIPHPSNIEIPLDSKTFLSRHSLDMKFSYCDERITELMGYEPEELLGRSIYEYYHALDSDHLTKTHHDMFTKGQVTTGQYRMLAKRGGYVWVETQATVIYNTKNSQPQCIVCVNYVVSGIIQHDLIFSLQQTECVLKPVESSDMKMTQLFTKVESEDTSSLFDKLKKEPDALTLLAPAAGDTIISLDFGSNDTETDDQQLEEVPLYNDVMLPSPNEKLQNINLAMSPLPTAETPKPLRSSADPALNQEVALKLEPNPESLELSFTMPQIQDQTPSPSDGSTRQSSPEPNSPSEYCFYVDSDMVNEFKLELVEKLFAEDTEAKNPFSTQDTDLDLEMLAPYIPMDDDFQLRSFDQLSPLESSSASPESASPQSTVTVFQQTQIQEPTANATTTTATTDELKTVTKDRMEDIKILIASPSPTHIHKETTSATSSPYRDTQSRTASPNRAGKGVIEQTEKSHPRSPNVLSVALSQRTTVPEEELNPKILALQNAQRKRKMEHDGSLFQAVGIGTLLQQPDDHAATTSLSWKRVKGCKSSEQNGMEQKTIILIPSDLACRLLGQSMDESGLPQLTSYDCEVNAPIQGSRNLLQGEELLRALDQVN

For the compound `COC(=O)[C@@H]1C[C@@]2(CC=C(C)C)c3ccccc3N3C(=N)C(C)(C)N1[C@H]32`, the results for the GI50 in the assay with HT-29, in the assay with MDA-MB-231 [3] and with A549 were 4.24 µM, 11 µM and 5.66 µM, respectively. The compound also yielded an LC50 (concentration killing 50% of cells) in the assay with HT-29 of 28.3 µM. Also, the TGI in the assay with HT-29, in the assay with MDA-MB-231 [3] and with A549 was 28.3 µM throughout. For the same compound, the outcome (with MDA-MB-231 [1]; with HeLa; in assay [4]) was inactive. Also, the inhibition (as a rule, the relative decrease from the control value, in per cent) in assay [2] was found to be 0%; in assay [5], 73%. Moreover, the CC50 with MDA-MB-231 [3] (setting [6]) and with A549 (setting [6]) was 28.3 µM throughout.
